Values after ≈ are worked out from the molar mass of the structure shown.
Assays:
[1] = Half-life in Sprague-Dawley rat at 0.87 mg/kg, iv; type: ADME, organism-based; conditions: in vivo
In short: (§1)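 Single IV (about 1 mg/kg) and oral (about 5 mg/kg) doses in rat, cynomolgus monkey and dog; CL, t1/2, Vss, Cmax, tmax, AUC and oral bioavailability F derived from plasma concentration-time data.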

[2] = Volume of distribution at steady state in Sprague-Dawley rat at 0.87 mg/kg, iv; type: ADME, organism-based; conditions: in vivo, read-out: Vdss
[3] = Clearance in cynomolgus monkey at 1 mg/kg, iv; type: ADME, organism-based, Macaca fascicularis; conditions: in vivo; in short: as §1
[4] = Half-life in cynomolgus monkey at 1 mg/kg, iv; type: ADME, organism-based, Macaca fascicularis; conditions: in vivo; in short: as §1
[5] = Volume of distribution at steady state in cynomolgus monkey at 1 mg/kg, iv; type: ADME, organism-based, Macaca fascicularis; conditions: in vivo, read-out: Vdss
[6] = Clearance in Beagle dog at 1 mg/kg, iv; type: ADME, organism-based, Canis lupus familiaris; conditions: in vivo; in short: as §1
[7] = Half-life in Beagle dog at 1 mg/kg, iv; type: ADME, organism-based, Canis lupus familiaris; conditions: in vivo; in short: as §1
[8] = Volume of distribution at steady state in Beagle dog at 1 mg/kg, iv; type: ADME, organism-based, Canis lupus familiaris; conditions: in vivo, read-out: Vdss
[9] = Cmax in Sprague-Dawley rat at 4.4 mg/kg, po; type: ADME, organism-based; set-up: dose 4.4 mg/kg, route oral; conditions: in vivo; in short: as §1
[10] = Tmax in Sprague-Dawley rat at 4.4 mg/kg, po; type: ADME, organism-based; conditions: in vivo
[11] = AUC in Sprague-Dawley rat at 4.4 mg/kg, po; type: ADME, organism-based; conditions: in vivo; in short: as §1
[12] = Oral bioavailability in Sprague-Dawley rat at 4.4 mg/kg; type: ADME, organism-based; conditions: in vivo; in short: as §1
[13] = Cmax in cynomolgus monkey at 5 mg/kg, po; type: ADME, organism-based, Macaca fascicularis; set-up: dose 5 mg/kg, route oral; conditions: in vivo; in short: as §1
[14] = Tmax in cynomolgus monkey at 5 mg/kg, po; type: ADME, organism-based, Macaca fascicularis; conditions: in vivo
[15] = AUC in cynomolgus monkey at 5 mg/kg, po; type: ADME, organism-based, Macaca fascicularis; conditions: in vivo; in short: as §1
[16] = Oral bioavailability in cynomolgus monkey at 5 mg/kg; type: ADME, organism-based, Macaca fascicularis; conditions: in vivo; in short: as §1
[17] = Cmax in Beagle dog at 5.2 mg/kg, po; type: ADME, organism-based, Canis lupus familiaris; set-up: dose 5.2 mg/kg, route oral; conditions: in vivo; in short: as §1
[18] = Tmax in Beagle dog at 5.2 mg/kg, po; type: ADME, organism-based, Canis lupus familiaris; conditions: in vivo
[19] = AUC in Beagle dog at 5.2 mg/kg, po; type: ADME, organism-based, Canis lupus familiaris; conditions: in vivo; in short: as §1
[20] = Oral bioavailability in Beagle dog at 5.2 mg/kg; type: ADME, organism-based, Canis lupus familiaris; conditions: in vivo; in short: as §1
[21] = Cmax in dog in 12 month toxicology study; type: ADME, organism-based, Canis lupus familiaris; conditions: in vivo
[22] = species on record: Canis familiaris; test: Toxicity in dog assessed as occurence of convulsions; type: organism-based, Canis lupus familiaris; conditions: in vivo
[23] = tested on: Homo sapiens; test: Toxicity in normal healthy human at 200 to 1200 mg, po, administered as single dose; type: organism-based; conditions: in vivo
In short: (§2)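 Human subjects received single oral doses of 200, 600, 800 or 1200 mg and were monitored for clinically significant adverse events.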

[24] = tested on: Homo sapiens; test: Toxicity in normal healthy human assessed as occurence of adverse events at 200 to 1200 mg, po, administered as single dose; type: organism-based; conditions: in vivo; in short: as §2
[25] = Drug uptake in normal healthy human at 600 mg, po qd after 24 hrs; type: ADME, organism-based; conditions: in vivo, read-out: Drug uptake
In short: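 Healthy volunteers given 600 mg orally once daily; mean plasma concentration measured 24 h post-dose (C24h).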

[26] = Ssolubility of the compound at pH 7.3; type: physicochemical; conditions: buffer
[27] = Solubility of the compound at pH 8.5; type: physicochemical; conditions: buffer
[28] = tested on: Salmonella typhimurium; test: Genotoxicity in Salmonella typhimurium TA100 at =<5000 ug/plate in presence of metabolic activators by Ames test; type: toxicity, organism-based; conditions: salmonella enterica subsp. enterica serovar typhimurium
In short: (§3)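 Bacterial reverse mutation (Ames) test, Salmonella typhimurium TA98 and TA100, up to 5000 µg/plate, with and without metabolic activation.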

[29] = tested on: Salmonella typhimurium; test: Genotoxicity in Salmonella typhimurium TA98 at =<5000 ug/plate in absence of metabolic activators by Ames test; type: toxicity, organism-based; conditions: salmonella enterica subsp. enterica serovar typhimurium; in short: as §3
[30] = tested on: Salmonella typhimurium; test: Genotoxicity in Salmonella typhimurium TA100 at =<5000 ug/plate in absence of metabolic activators by Ames test; type: toxicity, organism-based; conditions: salmonella enterica subsp. enterica serovar typhimurium; in short: as §3

half-life [1]: 4 h
Vd [2]: 0.86 L/kg
clearance [3]: 6.8 mL/min/kg
half-life [4]: 6.5 h
Vd [5]: 0.87 L/kg
clearance [6]: 2 mL/min/kg
half-life [7]: 6 h
Vd [8]: 0.45 L/kg
Cmax [9]: 4.51 µM
Tmax [10]: 0.25 h
AUC [11]: 19.1 µM·h
bioavailability [12]: 86%
Cmax [13]: 6.12 µM
Tmax [14]: 0.25 h
AUC [15]: 19.2 µM·h
bioavailability [16]: 56%
Cmax [17]: 72.8 µM
Tmax [18]: 0.25 h
AUC [19]: 162 µM·h
bioavailability [20]: 129%
concentration at 24 h [25]: 340 ng/mL
solubility [26]: 63 µg/mL (≈ 181 µM)
solubility [27]: 234 µg/mL (≈ 674 µM)
Compound: CC1(C)OCCn2c1nc(C(=O)NCc1ccc(F)cc1)c(O)c2=O
Cmax at 12 month [21]: ≥ 67000 ng/mL
Activity [22]: Toxic
Activity [23]: Non-Toxic
Activity [24]: Non-Toxic
Activity [28]: Non-Toxic
Activity [29]: Non-Toxic
Activity [30]: Non-Toxic
